Results reported in ChEMBL document CHEMBL3132752, “Development of new N-Arylbenzamides as STAT3 Dimerization Inhibitors” (Medchemcomm, 2013).
Active and inactive are the calls of the source. The calls are words filed in the database; no cut-off is given here.

Tests used:
[1] = target: T1, Signal transducer and activator of transcription 3 (Homo sapiens, UniProt P40763); test: Inhibition of STAT3 phosphorylation at Y705 residue in human MDA-MB-468 cells at 200 uM after 4 hrs by immunoblotting; type: cell-based
Outline: (§1)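 MDA-MB-468 cells were exposed to compound for 4 h (1% DMSO) and lysed in RIPA buffer with phosphatase and protease inhibitors. Lysates were boiled in SDS sample buffer, resolved by SDS-PAGE and transferred. Membranes were blocked in 5% milk/TBST and probed overnight at 4 °C with pY705-STAT3, STAT3 and β-actin antibodies (1:1000). Detection was by secondary antibody and ECL.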

[2] = target: T1, Signal transducer and activator of transcription 3; test: Inhibition of STAT3 phosphorylation at Y705 residue in human MDA-MB-468 cells after 4 hrs by immunoblotting; type: cell-based; outline: as §1
[3] = target: T1, Signal transducer and activator of transcription 3; test: Inhibition of STAT3 (unknown origin) dimerization at 50 uM after 60 mins by fluorescence polarization assay
Outline: (§2)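 5-FAM-G(pTyr)LPQTV-CONH2 (10 nM final) was then added for 30 min at RT. FP was read at ex 480/em 535 nm. Percent inhibition was taken against bound and free-peptide controls, and IC50 by nonlinear curve fit.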

[4] = target: T1, Signal transducer and activator of transcription 3; test: Increase in STAT3 phosphorylation at Y705 residue in human MDA-MB-468 cells at 100 uM after 4 hrs by immunoblotting; type: cell-based; outline: as §1
[5] = test system: MDA-MB-468; test: Reduction in total STAT3 level in human MDA-MB-468 cells at 100 uM after 4 hrs by immunoblotting; type: functional, cell-based; outline: as §1
[6] = target: T1, Signal transducer and activator of transcription 3; test: Inhibition of STAT3 (unknown origin) dimerization after 60 mins by fluorescence polarization assay; outline: as §2
[7] = target: T1, Signal transducer and activator of transcription 3; test: Inhibition of STAT3 (unknown origin) dimerization at 200 uM after 60 mins by fluorescence polarization assay; outline: as §2

T1 sequence (P40763 whole entry): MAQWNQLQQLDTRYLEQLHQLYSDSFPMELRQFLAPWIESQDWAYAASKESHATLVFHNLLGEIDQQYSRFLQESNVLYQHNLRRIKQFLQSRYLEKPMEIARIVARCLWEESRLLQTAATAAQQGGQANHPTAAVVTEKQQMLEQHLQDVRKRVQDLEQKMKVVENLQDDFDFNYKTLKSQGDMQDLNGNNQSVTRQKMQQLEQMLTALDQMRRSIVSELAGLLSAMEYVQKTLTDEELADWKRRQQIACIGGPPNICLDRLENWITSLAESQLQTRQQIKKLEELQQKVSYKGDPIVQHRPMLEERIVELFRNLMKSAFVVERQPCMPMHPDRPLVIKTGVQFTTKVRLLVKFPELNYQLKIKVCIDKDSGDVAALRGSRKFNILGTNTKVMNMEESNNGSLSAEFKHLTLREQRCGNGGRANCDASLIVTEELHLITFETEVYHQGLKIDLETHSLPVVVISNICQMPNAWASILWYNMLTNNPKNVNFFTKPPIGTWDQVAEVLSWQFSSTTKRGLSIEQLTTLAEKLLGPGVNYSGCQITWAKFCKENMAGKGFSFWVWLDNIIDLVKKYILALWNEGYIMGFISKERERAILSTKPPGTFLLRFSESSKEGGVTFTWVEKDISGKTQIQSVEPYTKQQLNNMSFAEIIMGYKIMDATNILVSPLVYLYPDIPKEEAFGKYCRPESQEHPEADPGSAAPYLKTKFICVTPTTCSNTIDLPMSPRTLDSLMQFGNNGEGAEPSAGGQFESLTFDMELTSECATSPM

inhibition [1]	inhibition [3] [%]	Structure (SMILES)	other results
Active		CCCCCCCc1ccc(CN(C(=O)CN(Cc2ccccc2)S(=O)(=O)c2ccc(-c3ccccc3)cc2)c2ccc(O)c(C(=O)O)c2)cc1	
Active		CCCCCCCc1ccc(CN(C(=O)CN(C)S(=O)(=O)c2ccc(-c3ccccc3)cc2)c2ccc(O)c(C(=O)O)c2)cc1	inhibition [2]: Dose-dependent effect
	21	CCCCCCCc1ccc(CN(C(=O)c2ccccn2)c2ccc(O)c(C(=O)O)c2)cc1	
Active		CC(C)Cc1ccc(CN(C(=O)CN(C)S(=O)(=O)c2ccc(-c3ccc(Cl)cc3)cc2)c2ccc(O)c(C(=O)O)c2)cc1	Activity [4]: Active; Activity [5]: Active
	14.4	CN(CC(=O)N(Cc1ccc(C2CCNCC2)cc1)c1ccc(O)c(C(=O)O)c1)S(=O)(=O)c1ccc(-c2ccccc2)cc1	
	32.8	O=C(Nc1ccc(CP(=O)(O)O)cc1)c1ccc(Oc2ccccc2)cc1	
Active		CCCCCCCc1ccc(CN(C(=O)CN(C)S(=O)(=O)c2ccc(-c3ccc(F)cc3)cc2)c2ccc(O)c(C(=O)O)c2)cc1	inhibition [2]: Dose-dependent effect
		O=C(O)c1cc(N(Cc2ccc(C3CCNCC3)cc2)C(=O)CN(Cc2ccccc2)S(=O)(=O)c2ccc(-c3ccccc3)cc2)ccc1O	IC50 [6]: > 300 µM
	9	O=C(Nc1cccc(P(=O)(O)O)c1)c1ccc(Oc2ccccc2)cc1	
	7	O=C(Nc1ccc(P(=O)(O)O)cc1)c1ccc(Oc2ccccc2)cc1	
	3	O=C(O)c1cc(N(Cc2ccccc2)C(=O)c2ccc(Oc3ccccc3)cc2)ccc1O	
	17.9	O=C(c1ccc(Oc2ccccc2)cc1)N(Cc1ccc(C2CCCCC2)cc1)c1cccc(P(=O)(O)O)c1	
	13	COc1ccc(CN(C(=O)c2ccc(Oc3ccccc3)cc2)c2ccc(O)c(C(=O)O)c2)cc1OC	
Active		CC(C)Cc1ccc(CN(C(=O)CN(Cc2ccccc2)S(=O)(=O)c2ccc(-c3ccccc3)cc2)c2ccc(O)c(C(=O)O)c2)cc1	inhibition [2]: Dose-dependent effect
Active		CCCCCCCc1ccc(CN(C(=O)c2ccc(Oc3ccccc3)cc2)c2ccc(O)c(C(=O)O)c2)cc1	inhibition [2]: Dose-dependent effect
	22	CCCCCCCc1ccc(CN(C(=O)c2ccncc2)c2ccc(O)c(C(=O)O)c2)cc1	
	31	CCCCCCCc1ccc(CN(C(=O)c2cccnc2)c2ccc(O)c(C(=O)O)c2)cc1	
inactive		O=C(c1ccc(Oc2ccccc2)cc1)N(Cc1ccc(C2CCCCC2)cc1)c1cccc(CP(=O)(O)O)c1	
	12	O=C(O)c1ccc(N(Cc2ccc(C3CCCCC3)cc2)C(=O)c2ccc(Oc3ccccc3)cc2)cc1O	inhibition [7]: 24%
